Screening data deposited in PubChem by several laboratories.
Hits are enriched below; roughly 2% of the tested compounds scored in any of these assays.
PPC-1+TRAIL kill – compounds killing PPC-1 cancer cells with TRAIL present (potentiator screen, no TRAIL-free arm) | 220,000 tested, 0.41% active | AID 1443 | cell killing (% activity), % at 4 µM or 5 µM | PPC-1 cells + TRAIL, ATPLite viability luminescence;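 active = cell killing above 50% in the first pass at 4 µM, then a duplicate retest at 5 µM averaging 50% or more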
HSP90 refold inh – blocks HSP90-mediated luciferase refolding in reticulocyte lysate | Rabbit reticulocyte lysate, luciferase refolding luminescence, 3 h | inhibition, % at 5.6 µM | 290,000 tested, 0.91% active | AID 1789;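 active = inhibition above the screen-wide mean plus 3 SD, computed separately per campaign, cut at about 16% in these data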;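 also: inhibitors lower the luminescence because luciferase stays unfolded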
TRAIL sens C8 – sensitizes caspase-8 expressing cells to TRAIL | 360,000 tested, 1% active | NB7+C8 cells + TRAIL, ATPlite viability luminescence | inhibition (viability loss, TRAIL sensitization), % at 10 µM;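 active = compounds causing at least 50% loss of cell viability in the single-dose screen, relative to plate controls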
FLuc inh counter – inhibits firefly luciferase, flagging false hits in luciferase inhibition screens; 200,000 tested, 1.5% active; P08659; AID 1006; ATPLite firefly luciferase biochemical luminescence, 10 min; inhibition, % at 10 µM;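 active = inhibition above about 50% when tested at 10 µM, limit read from the data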
Target sequence (P08659 whole entry, looked up): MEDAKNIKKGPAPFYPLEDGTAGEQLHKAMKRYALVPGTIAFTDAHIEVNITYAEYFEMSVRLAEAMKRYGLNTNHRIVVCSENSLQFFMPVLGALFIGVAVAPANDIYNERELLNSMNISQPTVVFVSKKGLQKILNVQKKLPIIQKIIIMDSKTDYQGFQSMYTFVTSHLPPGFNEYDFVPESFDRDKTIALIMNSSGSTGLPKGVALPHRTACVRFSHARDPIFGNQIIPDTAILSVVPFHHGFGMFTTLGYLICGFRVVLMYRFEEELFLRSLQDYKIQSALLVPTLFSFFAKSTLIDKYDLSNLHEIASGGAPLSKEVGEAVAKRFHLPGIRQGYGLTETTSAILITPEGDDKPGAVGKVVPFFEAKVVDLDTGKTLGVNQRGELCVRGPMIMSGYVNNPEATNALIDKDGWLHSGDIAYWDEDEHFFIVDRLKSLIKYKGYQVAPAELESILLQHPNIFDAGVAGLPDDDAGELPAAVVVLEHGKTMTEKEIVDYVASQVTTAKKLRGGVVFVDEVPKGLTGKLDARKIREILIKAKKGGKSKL
FLuc act counter – firefly luciferase counter-screen for stimulation assays; ATPlite luciferase biochemical, luminescence, 10 min; 0 = ATP-free wells, 1 = DMSO control; activation factor at 10 µM; 200,000 tested, under 10 active; P08659; AID 1027;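 active = luciferase activation factor, scaled between plate controls, of at least 2 with compound at 10 µM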
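System: Luciferase/luciferin detection reagent, cell-free biochemical luciferase assay | Medium: PBS buffer for ATP | Dosing: Test compounds dosed from 2 mM stocks in 100% DMSO | Timing: 10 min at ambient temperature | Signal: Luminescence measurement of luciferase light output | Evaluation: Luciferase activation, seen as luminescence increase over controls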
Hits are given with their value; 0 = inactive; - = no result shown.

SMILES	PPC-1+TRAIL kill	HSP90 refold inh	TRAIL sens C8	FLuc inh counter	FLuc act counter
O=C(Nc1ccccc1C(=O)N/N=C/c1ccco1)c1ccc(F)cc1	0	0	0	80	0
C#CCOCCOCCOCCNc1nc(N2CCN(C(=O)CCCCCCCCCCNC(=O)[C@H]([C@@H](C)CC)n3cc(CCCCCN)nn3)CC2)nc(N2CCN(C(=O)CCCCCCCCCCNC(=O)[C@@H]([C@H](C)O)n3cc(C)nn3)CC2)n1	-	-	92	-	-
CCOC(=O)C(=O)N=Nc1c(O)n(C)c2ccccc12	0	0	0	0	0
COc1cccc(-c2nc(CS(=O)(=O)CC(=O)Nc3cc(C)ccc3C)c(C)o2)c1	0	0	0	0	0
C=CCn1c(/N=C/c2ccc3c(c2)OCO3)nc2ccccc21	0	0	0	72	0
CC(=O)c1ccc(N2CCN(S(=O)(=O)c3ccc4ccccc4c3)CC2)cc1	-	-	0	-	-
COc1ccc(/C(N)=N/OC(=O)c2cccc([N+](=O)[O-])c2)cc1OC	0	0	0	0	0
COC(=O)c1c(NC(=O)c2nc3ccccc3s2)sc2c1CC(C)(C)NC2(C)C	0	0	86.3	0	0
O=C(CN1C(=O)/C(=C/c2ccccc2)SC1=S)N1CCN(CCc2ccccn2)CC1	-	0	0	-	-
O=C(N/N=C/C1CC=CCC1)c1ccccc1O (stereo not drawn)	0	0	0	0	0
Cc1ccc(CN2CC(C(=O)N(CC(C)C)c3c(N)n(Cc4ccccc4)c(=O)[nH]c3=O)CC2=O)cc1 (stereo not drawn)	-	-	0	-	-
COc1ccc(-c2cc(C(=O)O)nc3ccc4ccccc4c23)cc1OC	0	0	0	65	0
COc1ccc2sc3ccccc3c(=O)c2c1OC	0	0	0	0	0
O=C(N/N=C/C(Cl)=C/c1ccccc1)c1ccccn1	0	0	56	81	0
CC1CCCCC1NC(=O)/C=C/c1nc2ccccc2s1 (stereo not drawn)	0	0	0	0	0
Cn1c(O)c(N=NC(=O)CNC(=O)c2ccco2)c2ccccc21	0	0	0	0	0
CCN(c1ccccc1)S(=O)(=O)c1ccc(OC)c(NC(=O)c2cc(F)c(F)c(F)c2F)c1	-	-	55.5	-	-
CCOc1ccc2nc(NC(=O)c3cccc(-c4cc5ccccc5oc4=O)c3)sc2c1	0	0	71	0	0
C/C(=N\NC(=O)c1cc2ccccc2cc1O)c1cc2ccccc2o1	0	0	0	-	-
O=C(Nc1ccccc1C(=O)N/N=C/c1ccco1)c1ccccc1	0	0	0	76	0
COc1cc(C=C2C(=O)c3ccccc3C2=O)ccc1O	0	0	0	-	-
COc1cc(/C=C2\SC(=O)N(c3ccc(Cl)cc3)C2=O)cc([N+](=O)[O-])c1O	0	66	0	0	0
CCOC(=O)c1c(C)nc2c3ccccc3ccn12	0	0	49.6	53.7	0
CC(=O)Nc1ccc(/C=C/c2nc3ccccc3[nH]c2=O)cc1	-	0	0	-	-
CC1(C(=O)NS(=O)(=O)c2cccs2)CCN1C(=O)C1(c2ccc(Cl)cc2)CCC1 (stereo not drawn)	-	-	0	-	-
SMILES	PPC-1+TRAIL kill	HSP90 refold inh	TRAIL sens C8	FLuc inh counter	FLuc act counter
COc1ccc(-c2cc3cccc(OC)c3oc2=O)cc1	-	0	78.1	-	-
CC(C)COCc1ccc(O)c2ncccc12	0	0	52	0	0
O=c1oc(-c2cccs2)nc2sc3c(c12)CCCCC3	0	0	0	67	0
Cc1ccc2nc3sc(C(=O)N4CCOCC4)c(N)c3cc2c1	0	0	0	81	0
CCN(CC)c1ccc2c(c1)oc(=O)c1c(Cl)cc(=O)oc12	0	0	70	0	0
O=C(O)c1ccc(NC(CSCc2ccc(F)cc2)C(=O)O)c([N+](=O)[O-])c1 (stereo not drawn)	0	0	0	0	0
Cc1nnc(NC(=O)c2ccc(S(=O)(=O)C(F)F)cc2)s1	0	0	50	-	-
O=C(/C=C/c1ccc2c(c1)OCO2)NCCS(=O)(=O)N1CCN(c2ccc(F)cc2)CC1	-	-	0	-	-
CSCCNC(=O)c1ccc(C(C)(C)C)cc1	0	0	0	74	0
Cc1ccc(Nc2nc(C3CC3)cs2)cc1	0	0	-	69.3	0
CCOC(=O)N1CCN(C(=O)CCCn2c(=S)[nH]c3ccccc3c2=O)CC1	0	0	0	0	0
O=c1[nH]c2ccccc2nc1/C=C/c1ccc(Cl)cc1	0	0	73	70	0
CC(NC(=O)C1CCCN(S(=O)(=O)c2cccs2)C1)c1ccccc1 (stereo not drawn)	0	0	0	0	0
Cc1cccc(C)c1NC(=O)C(c1ccc(C#N)cc1)n1c(=O)c(-c2cc3ccccc3[nH]2)nc2ccccc21 (stereo not drawn)	-	-	0	-	-
CCCc1ccc(S(=O)(=O)N2CCN(C(=O)CN3C(=O)NC(C)(C4CC4)C3=O)CC2)cc1 (stereo not drawn)	-	-	0	-	-
COc1ccc(C(=O)Nc2ccccc2C(=O)O)cc1Cl	0	0	0	76	0
CCCc1ccc(-c2cc(C(=O)NN3CCOCC3)c3ccccc3n2)cc1	0	0	0	59	0
O=C(Nc1ccn(Cc2ccc(Cl)cc2)n1)c1ccccc1	0	0	0	0	0
O=C(N/N=C/C1CC=CCC1)c1ccc(Cl)cc1O (stereo not drawn)	0	0	0	55	0
Cc1cc(O)ccc1Nc1nc(-c2cccnc2)cs1	-	0	0	-	-
CC(C)CC(N)c1csc(Nc2ccc(C(=O)NCCO)cc2)n1 (stereo not drawn)	-	-	0	-	-
Cc1ccsc1-c1nc(CN2C[C@@H](C)O[C@@H](C)C2)c(C)o1	0	0	0	0	0
Cc1ccc2c(c1)S/C(=C\c1cccc[n+]1C)N2CCO	-	0	0	-	-
NC(=O)c1ccccc1NC(=O)COc1ccc(Cl)cc1	0	0	0	-	-
CCOc1ccc(NC(=S)N2CCCN(Cc3cc(C)ccc3C)C2)cc1	0	0	0	0	0
SMILES	PPC-1+TRAIL kill	HSP90 refold inh	TRAIL sens C8	FLuc inh counter	FLuc act counter
COc1ccc(C2CC(c3cccs3)=NN2C(=O)CSC2=NN3CCCC(=O)N=C3S2)cc1 (stereo not drawn)	0	0	0	0	0
COc1ccc(N(Cc2cc(=O)[nH]c3ccccc23)C(=O)CCl)cc1	-	0	95.5	-	-
COc1ccc(NC(=O)Nc2ccccc2C(N)=O)cc1	0	0	0	84	0
C/C(=N\NC(=O)c1ccccc1O)c1ccc(Br)s1	0	0	54	79	0
N#Cc1ccccc1NC(=O)COC(=O)/C=C/c1cn(-c2ccccc2)nc1-c1ccc(Cl)cc1	0	0	61	0	0
C=CCN(CC=C)c1cnn(-c2nc3ccccc3[nH]2)c(=O)c1Cl	0	0	66.2	51.4	0
O=C(CSc1nnc(-c2ccc(O)cc2)o1)Nc1cccc(O)c1	-	0	48	-	-
O=S(=O)(c1ccc2c(c1)C(=NO)c1cc(S(=O)(=O)N3CCCCC3)ccc1-2)N1CCCCC1	94.7	0	91.1	0	0
O=C(OCc1ccccc1)N1CCC2CC1c1cc(N3CCN(S(=O)(=O)c4cccc5ccccc45)CC3)ccc12 (stereo not drawn)	-	-	0	-	-
